The text below walks through data of ChEMBL document CHEMBL4808162, “Constraining the Side Chain of C-Terminal Amino Acids in Apelin-13 Greatly Increases Affinity, Modulates Signaling, and Improves the Pharmacokinetic Profile” (J Med Chem, 2021).

One data set relates to Rattus norvegicus. Put plainly: Hypotensive effect in Sprague-Dawley rat assessed as drop in mean arterial blood pressure at 19.6 nmol/kg, iv bolus injection measured after 1 min. The format is functional. Summed up:
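Male Sprague-Dawley rats (250−300 g) under ketamine/xylazine (87/13 mg/kg i.m.) on a thermostatic pad. Mean arterial pressure recorded through a right carotid catheter. Saline vehicle bolus given, then 5 min later the peptide i.v. at 19.6 nmol/kg (n = 5) or 65 nmol/kg.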

Data set [1] deals with T1, Apelin receptor (Homo sapiens, UniProt P35414).
T1 sequence (P35414 whole entry): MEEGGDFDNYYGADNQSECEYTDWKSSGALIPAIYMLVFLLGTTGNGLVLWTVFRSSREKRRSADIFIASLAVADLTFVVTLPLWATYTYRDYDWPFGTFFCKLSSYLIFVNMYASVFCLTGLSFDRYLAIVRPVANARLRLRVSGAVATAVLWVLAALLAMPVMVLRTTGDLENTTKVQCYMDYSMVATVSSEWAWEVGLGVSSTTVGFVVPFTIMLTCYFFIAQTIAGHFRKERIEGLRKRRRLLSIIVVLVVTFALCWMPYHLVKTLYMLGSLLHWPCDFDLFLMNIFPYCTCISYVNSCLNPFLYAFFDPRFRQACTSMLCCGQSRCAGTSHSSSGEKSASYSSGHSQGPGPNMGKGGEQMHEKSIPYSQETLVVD
Put plainly: Displacement of [125I] [NIe75,Tyr77]Pyr-apelin-13 from YFP-tagged human APJ receptor expressed in HEK293 cells incubated for 1 hr by gamma counting analysis. The format is cell-based.

Data set [2] deals with T1, Apelin receptor. The experiment in a line: Agonist activity at human APJ receptor expressed in HEK293 cells co-expressing Rlucll-beta-arrestin2 assessed as induction of beta-arrestin2 recruitment to receptor incubated for 30 mins by BRET assay. The format is functional, cell-based.
Data set [3] deals with T1, Apelin receptor. Put plainly: Agonist activity at human APJ receptor expressed in HEK293T cells co-expressing Galphai1 RlucII assessed as dissociation of Galphai1 from Gbetta/gamma subunit measured using coelenterazine luciferase substrate incubated for 5 mins by BRET assay. The format is functional, cell-based, HEK293.
Data set [4] is described as follows: Stability in Sprague-Dawley rat plasma assessed as half life measured up to 24 hrs by UPLC-MS analysis. The format is ADME, cell-free. In a few lines: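 Peptide (6 μL of 1 mM aqueous solution) incubated with 27 μL male Sprague-Dawley rat plasma at 37 °C. Time points 0, 1, 2, 4, 7, 24 h, or 0–120 min for labile peptides. Reaction quenched with acetonitrile-ethanol containing N,N-dimethylbenzamide internal standard, filtered, then UPLC-MS. t1/2 from one-phase exponential decay; at least three experiments.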

The target in data set [5] is T1, Apelin receptor. Put plainly: Agonist activity at human APJ receptor expressed in HEK293T cells co-expressing PDZ-Rho-Gef-RLucll and rGFP-CAAX assessed as induction of recruitment of Galpha12 to cell membrane using coelenterazine luciferase substrate incubated for 5 mins by BRET assay. It is filed as functional, cell-based, HEK293.
Data set [6] has as its target Angiotensin-converting enzyme 2 (Rattus norvegicus, UniProt Q5EGZ1). Put plainly: Stability of the compound assessed as recombinant rat ACE2-mediated degradation measured up to 24 hrs by UPLC-MS analysis. It is filed as ADME. In a few lines:
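Recombinant rat ACE2 at 20 nM final in 100 mM Tris-HCl, 100 mM NaCl, 10 μM ZnCl2, pH 7.4. Peptide at 50 μM final with N,N-dimethylbenzamide internal standard, incubated 1, 2 and 24 h at 37 °C with shaking. Reaction stopped with EDTA; blank used pre-inactivated enzyme. Remaining peptide measured by UPLC-MS in SIM mode, oxidized forms summed; n = 3.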

Peptide text beside a SMILES is read from it.

Sequence of Angiotensin-converting enzyme 2 (Q5EGZ1 whole entry): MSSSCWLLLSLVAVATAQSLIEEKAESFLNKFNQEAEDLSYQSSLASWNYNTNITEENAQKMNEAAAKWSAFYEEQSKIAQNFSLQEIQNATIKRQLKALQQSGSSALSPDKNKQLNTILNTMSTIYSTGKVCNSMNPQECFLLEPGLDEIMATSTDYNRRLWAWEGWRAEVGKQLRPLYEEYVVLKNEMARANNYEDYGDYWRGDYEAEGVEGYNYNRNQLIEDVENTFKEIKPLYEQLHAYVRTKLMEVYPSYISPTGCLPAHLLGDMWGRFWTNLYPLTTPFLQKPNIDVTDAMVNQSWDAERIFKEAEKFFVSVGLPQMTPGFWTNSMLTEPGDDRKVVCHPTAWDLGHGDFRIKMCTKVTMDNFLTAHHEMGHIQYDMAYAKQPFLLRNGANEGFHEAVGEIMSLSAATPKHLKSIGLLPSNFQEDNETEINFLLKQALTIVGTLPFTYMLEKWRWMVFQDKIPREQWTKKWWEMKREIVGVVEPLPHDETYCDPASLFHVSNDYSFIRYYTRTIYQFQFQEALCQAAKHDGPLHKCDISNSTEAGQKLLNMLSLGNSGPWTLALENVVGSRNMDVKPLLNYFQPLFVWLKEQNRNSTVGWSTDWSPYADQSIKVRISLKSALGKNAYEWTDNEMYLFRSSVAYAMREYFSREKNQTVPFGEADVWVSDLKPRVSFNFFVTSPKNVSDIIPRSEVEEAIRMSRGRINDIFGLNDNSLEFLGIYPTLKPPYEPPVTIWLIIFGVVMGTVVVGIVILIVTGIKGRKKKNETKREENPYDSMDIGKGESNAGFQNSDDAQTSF

With `CCCC[C@H](NC(=O)[C@@H]1CCCN1C(=O)CNC(=O)[C@H](CCCCN)NC(=O)[C@H](Cc1cnc[nH]1)NC(=O)[C@H](CO)NC(=O)[C@H](CC(C)C)NC(=O)[C@H](CCCNC(=N)N)NC(=O)[C@@H]1CCCN1C(=O)[C@H](CCCNC(=N)N)NC(=O)[C@@H]1CCC(=O)N1)C(=O)N[C@@H](Cc1cccc2ccccc12)C(=O)NC(Cc1ccccc1)(Cc1ccccc1)C(=O)O` (HELM PEPTIDE1{[Glp].R.P.R.L.S.H.K.G.P.[Nle].[O=C([C@H](Cc1cccc2ccccc12)N[*:1])[*:2]].[O=C(O)C(Cc1ccccc1)(Cc1ccccc1)N[*:1]]}$$$$V2.0), the Activity with Rattus norvegicus came out at 30 mmHg.
In the case of `CCCC[C@H](NC(=O)[C@@H]1CCCN1C(=O)CNC(=O)[C@H](CCCCN)NC(=O)[C@H](Cc1cnc[nH]1)NC(=O)[C@H](CO)NC(=O)[C@H](CC(C)C)NC(=O)[C@H](CCCNC(=N)N)NC(=O)[C@@H]1CCCN1C(=O)[C@H](CCCNC(=N)N)NC(=O)[C@@H]1CCC(=O)N1)C(=O)N[C@H](Cc1cccc2ccccc12)C(=O)N1Cc2ccccc2C[C@H]1C(=O)O`, the Ki on Apelin receptor [1] (hek293) amounted to 0.08 nM. Besides, the EC50 at Apelin receptor [2] (hek293) worked out at 33 nM; on Apelin receptor [3] (hek293) it was 4.2 nM; on Apelin receptor [5] (hek293), 28 nM. Also, the half-life in data set [4] was 6.1 h.
In turn, `CCCC[C@H](NC(=O)[C@@H]1CCCN1C(=O)CNC(=O)[C@H](CCCCN)NC(=O)[C@H](Cc1cnc[nH]1)NC(=O)[C@H](CO)NC(=O)[C@H](CC(C)C)NC(=O)[C@H](CCCNC(=N)N)NC(=O)[C@@H]1CCCN1C(=O)[C@H](CCCNC(=N)N)NC(=O)[C@@H]1CCC(=O)N1)C(=O)N[C@H](Cc1cccc2ccccc12)C(=O)N[C@H](Cc1cc(C2CCCC2)c(O)c(C2CCCC2)c1)C(=O)O` registered a Ki on Apelin receptor [1] of 1.1 nM. Further, the EC50 worked out at 95 nM at Apelin receptor [2], 10 nM on Apelin receptor [3] and 178 nM at Apelin receptor [5]. In data set [4], the half-life was > 24 h.
At Apelin receptor [1], `CCCC[C@H](NC(=O)[C@@H]1CCCN1C(=O)CNC(=O)[C@H](CCCCN)NC(=O)[C@H](Cc1cnc[nH]1)NC(=O)[C@H](CO)NC(=O)[C@H](CC(C)C)NC(=O)[C@H](CCCNC(=N)N)NC(=O)[C@@H]1CCCN1C(=O)[C@H](CCCNC(=N)N)NC(=O)[C@@H]1CCC(=O)N1)C(=O)N[C@@H](Cc1cccc2ccccc12)C(=O)N1Cc2ccccc2C[C@@H]1C(=O)O` returned an inhibition constant Ki of 0.09 nM. Also, the values for the EC50 on Apelin receptor [2], on Apelin receptor [3] and at Apelin receptor [5] were 32 nM, 1.6 nM and 15 nM, respectively. Moreover, the half-life in data set [4] was 3.4 h.
Take `CCCC[C@H](NC(=O)[C@@H]1CCCN1C(=O)CNC(=O)[C@H](CCCCN)NC(=O)[C@H](Cc1cnc[nH]1)NC(=O)[C@H](CO)NC(=O)[C@H](CC(C)C)NC(=O)[C@H](CCCNC(=N)N)NC(=O)[C@@H]1CCCN1C(=O)[C@H](CCCNC(=N)N)NC(=O)[C@@H]1CCC(=O)N1)C(=O)N[C@H](Cc1cccc2ccccc12)C(=O)N1Cc2ccccc2C(C)(C)C1C(=O)O` (stereo partly drawn): on Apelin receptor [1], the inhibition constant (Ki) was 0.16 nM. The half-maximal effective concentration (EC50) was determined as 34 nM on Apelin receptor [2], 4.1 nM at Apelin receptor [3] and 10 nM on Apelin receptor [5]. Moreover, in data set [4], the half-life is 6.3 h.
At Apelin receptor [1], `CCCC[C@H](NC(=O)[C@@H]1CCCN1C(=O)CNC(=O)[C@H](CCCCN)NC(=O)[C@H](Cc1cnc[nH]1)NC(=O)[C@H](CO)NC(=O)[C@H](CC(C)C)NC(=O)[C@H](CCCNC(=N)N)NC(=O)[C@@H]1CCCN1C(=O)[C@H](CCCNC(=N)N)NC(=O)[C@@H]1CCC(=O)N1)C(=O)N1CCC[C@H]1C(=O)N1Cc2ccccc2C[C@@H]1C(=O)O` yielded a Ki of 0.07 nM. The figures for the EC50 on Apelin receptor [2], at Apelin receptor [3] and at Apelin receptor [5] were 10 nM, 1 nM and 23 nM, respectively. Also, the half-life in data set [4] was 0.8 h.
For `CCCC[C@H](NC(=O)[C@@H]1CCCN1C(=O)CNC(=O)[C@H](CCCCN)NC(=O)[C@H](Cc1cnc[nH]1)NC(=O)[C@H](CO)NC(=O)[C@H](CC(C)C)NC(=O)[C@H](CCCNC(=N)N)NC(=O)[C@@H]1CCCN1C(=O)[C@H](CCCNC(=N)N)NC(=O)[C@@H]1CCC(=O)N1)C(=O)N[C@H](Cc1cccc2ccccc12)C(=O)N1Cc2[nH]c3ccccc3c2C[C@@H]1C(=O)O`, in that order: 1.01 nM, 96 nM, 6 nM, 25 nM and 7.8 h.
As to `CCCC[C@H](NC(=O)[C@@H]1CCCN1C(=O)CNC(=O)[C@H](CCCCN)NC(=O)[C@H](Cc1cnc[nH]1)NC(=O)[C@H](CO)NC(=O)[C@H](CC(C)C)NC(=O)[C@H](CCCNC(=N)N)NC(=O)[C@@H]1CCCN1C(=O)[C@H](CCCNC(=N)N)NC(=O)[C@@H]1CCC(=O)N1)C(=O)N[C@H]1Cc2c([nH]c3ccccc23)CN([C@@H](Cc2ccccc2)C(=O)O)C1=O`, in the data set with Rattus norvegicus, the Activity was determined as 30 mmHg.
The compound `CCCC[C@H](NC(=O)[C@@H]1CCCN1C(=O)CNC(=O)[C@H](CCCCN)NC(=O)[C@H](Cc1cnc[nH]1)NC(=O)[C@H](CO)NC(=O)[C@H](CC(C)C)NC(=O)[C@H](CCCNC(=N)N)NC(=O)[C@@H]1CCCN1C(=O)[C@H](CCCNC(=N)N)NC(=O)[C@@H]1CCC(=O)N1)C(=O)N1CCC[C@H]1C(=O)NC(Cc1ccccc1)(Cc1ccccc1)C(=O)O` returned a Ki at Apelin receptor [1] of 0.04 nM. Further, the EC50 worked out at 19 nM on Apelin receptor [2], 1.5 nM at Apelin receptor [3] and 10 nM on Apelin receptor [5]. Moreover, in data set [4], the half-life was 0.5 h.
The corresponding values for `CCCC[C@H](NC(=O)[C@@H]1CCCN1C(=O)CNC(=O)[C@H](CCCCN)NC(=O)[C@H](Cc1cnc[nH]1)NC(=O)[C@H](CO)NC(=O)[C@H](CC(C)C)NC(=O)[C@H](CCCNC(=N)N)NC(=O)[C@@H]1CCCN1C(=O)[C@H](CCCNC(=N)N)NC(=O)[C@@H]1CCC(=O)N1)C(=O)N1CCC[C@H]1C(=O)N1Cc2ccccc2C[C@H]1C(=O)O` are 1.1 nM, 67 nM, 2.5 nM, 88 nM and 1.3 h.
Turning to `CCCC[C@H](NC(=O)[C@@H]1CCCN1C(=O)CNC(=O)[C@H](CCCCN)NC(=O)[C@H](Cc1cnc[nH]1)NC(=O)[C@H](CO)NC(=O)[C@H](CC(C)C)NC(=O)[C@H](CCCNC(=N)N)NC(=O)[C@@H]1CCCN1C(=O)[C@H](CCCNC(=N)N)NC(=O)[C@@H]1CCC(=O)N1)C(=O)N[C@@H](Cc1cccc2ccccc12)C(=O)N[C@@H](Cc1ccccc1)C(=O)O`, at Apelin receptor [1] (hek293), the Ki was 0.12 nM. In addition, the EC50 came to 41 nM on Apelin receptor [2] (hek293), 4.4 nM on Apelin receptor [3] (hek293) and 9.2 nM at Apelin receptor [5] (hek293). Also, the half-life in data set [4] is 0.4 h.
`CCCC[C@H](NC(=O)[C@@H]1CCCN1C(=O)CNC(=O)[C@H](CCCCN)NC(=O)[C@H](Cc1cnc[nH]1)NC(=O)[C@H](CO)NC(=O)[C@H](CC(C)C)NC(=O)[C@H](CCCNC(=N)N)NC(=O)[C@@H]1CCCN1C(=O)[C@H](CCCNC(=N)N)NC(=O)[C@@H]1CCC(=O)N1)C(=O)N[C@H](Cc1cccc2ccccc12)C(=O)N1Cc2ccccc2C(C)C1C(=O)O` (stereo partly drawn) came in with a Ki on Apelin receptor [1] of 0.4 nM. Further, the EC50 was found to be 44 nM on Apelin receptor [2], 4.3 nM on Apelin receptor [3] and 111 nM at Apelin receptor [5]. Moreover, the half-life in data set [4] was 5.3 h.
Regarding `CCCC[C@H](NC(=O)[C@@H]1CCCN1C(=O)CNC(=O)[C@H](CCCCN)NC(=O)[C@H](Cc1cnc[nH]1)NC(=O)[C@H](CO)NC(=O)[C@H](CC(C)C)NC(=O)[C@H](CCCNC(=N)N)NC(=O)[C@@H]1CCCN1C(=O)[C@H](CCCNC(=N)N)NC(=O)[C@@H]1CCC(=O)N1)C(=O)N[C@@H](Cc1c[nH]c2ccccc12)C(=O)N[C@@H](Cc1ccccc1)C(=O)O`, the affinity at Apelin receptor [1] (hek293) corresponds to a Ki of 0.18 nM. For the same compound, the values for the EC50 on Apelin receptor [2] (hek293), on Apelin receptor [3] (hek293) and at Apelin receptor [5] (hek293) were 38 nM, 3.8 nM and 17 nM, respectively. Moreover, the half-life in data set [4] is 0.2 h. In addition, the Stabilty entry in data set [6] is “Unstable”.
